Data published in ChEMBL document CHEMBL1127779, “Stereospecific synthesis of peptidyl alpha-keto amides as inhibitors of calpain” (J Med Chem, 1994).
pKi: −log10 of the molar value. In brackets after ≈: the same amount, converted by molar mass. Non-standard residues stand in square brackets, D forms with d. Residues, ends and D or L forms follow the SMILES beside them. ξ: configuration not given here. *: point of attachment. Cbz = O=C(OCc1ccccc1)*; ξNva = CCCC(N)C(=O)O

Key:
[1] = Tested for solubility of the compound; assay type: ADME; conditions: read-out: S
How it was run: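 The DMA stock was diluted in 0.9% saline to 3% DMA (inhibitor ≤0.9 mg/mL) and brought to pH 2.75 with 0.1 N HCl. It was sonicated 5 min, held 15 min at room temperature and centrifuged 5 min at 16500g. Supernatant concentration came from C4 reverse-phase HPLC (60 °C, 210 nm) peak area, calibrated against standards in acetonitrile.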

[2] = target: T1, Calpain-2 catalytic subunit (Bos taurus, UniProt Q27971); assay: Tested for inhibitory activity on bovine calpain 2 from heart
T1 sequence (Q27971 whole entry): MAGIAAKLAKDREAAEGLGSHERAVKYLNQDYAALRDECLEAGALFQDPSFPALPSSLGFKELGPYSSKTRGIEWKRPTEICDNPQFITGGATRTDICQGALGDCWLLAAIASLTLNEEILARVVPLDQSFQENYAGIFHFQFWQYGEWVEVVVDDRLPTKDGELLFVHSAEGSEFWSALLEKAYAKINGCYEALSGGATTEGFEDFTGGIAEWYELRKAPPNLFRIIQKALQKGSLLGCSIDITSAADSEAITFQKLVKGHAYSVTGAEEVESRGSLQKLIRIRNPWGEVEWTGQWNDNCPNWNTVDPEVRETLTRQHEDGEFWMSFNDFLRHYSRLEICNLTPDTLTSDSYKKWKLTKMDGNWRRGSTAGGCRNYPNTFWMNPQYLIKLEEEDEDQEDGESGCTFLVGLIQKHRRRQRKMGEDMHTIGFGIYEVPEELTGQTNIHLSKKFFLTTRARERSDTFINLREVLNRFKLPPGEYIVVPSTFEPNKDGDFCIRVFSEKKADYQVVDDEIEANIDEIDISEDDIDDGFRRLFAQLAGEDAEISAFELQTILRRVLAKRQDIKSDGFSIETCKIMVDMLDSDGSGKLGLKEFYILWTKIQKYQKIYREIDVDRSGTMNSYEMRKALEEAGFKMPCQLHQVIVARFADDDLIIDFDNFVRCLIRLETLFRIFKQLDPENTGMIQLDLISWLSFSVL

solubility [1] [µg/mL] | pKi [2] | Compound
730 (≈ 1300 µM) | – | CCS(=O)(=O)CCNC(=O)C(=O)[C@@H](Cc1ccccc1)NC(=O)[C@H](CC(C)C)NC(=O)OCc1ccccc1
– | 7.30 | CCCC(NC(=O)[C@H](CC(C)C)NC(=O)OCc1ccccc1)C(=O)NCC (stereo partly drawn) (Cbz-Leu-[ξNva]-NHEt)
